Experimental data reported in PMC7111275 (European Journal of Medicinal Chemistry, 2013).

Experiments:
[1] = system: hepatitis C virus (HCV) replicon in Huh 7 cells; assay: Subgenomic HCV replicon system in Huh 7 cells; format: cell-based; settings: 10 μM
Summary of the method: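 Huh 7 Clone B cells carrying subgenomic HCV replicon RNA were seeded at 3000 cells/well and given test compound at 10 μM in triplicate immediately after seeding. After 5 days at 37 °C in 5% CO2, total RNA was extracted. Replicon RNA was measured against an rRNA internal control by one-step multiplex real-time RT-PCR. ΔCt was taken versus the no-drug control, where ΔCt 3.3 = 1-log reduction; rRNA ΔCt gave cytotoxicity. 2′-C-Me-C at 10 μM served as the control.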

[2] = system: PBMC, human lymphoblastoid CEM and Vero cells; assay: Cytotoxicity testing in PBMC, CEM and Vero cells; format: cell-based; settings: at 100 μM
HIV = assay: Anti-HIV activity in cellular assay; format: cell-based; settings: Human immunodeficiency virus 1, read-out: Anti-HIV activity EC90
Hel cells = settings: at 100 μM, Hel cell cultures

| EC90 (HIV) | Compound | Anti-HCV activity (in words) [1] | Cytotoxicity (in words) [2] | Cytotoxicity (in words) (Hel cells) |
| --- | --- | --- | --- | --- |
| – | COC(=O)c1nccn(C/C=C/CP(=O)(OCOC(=O)C(C)(C)C)OCOC(=O)C(C)(C)C)c1=O [Compound 13, (E)-N^1-(4′-Bis(POM)-phosphinylbut-2′-enyl)-3-oxo-pyrazine-2-methylester] | pronounced anti-HCV activity | without significant cytotoxicity | – |
| > 100 µM | CC(C)(C)C(=O)OCOP(=O)(C/C=C/Cn1ccc(N)nc1=O)OCOC(=O)C(C)(C)C [Compound 8a, (E)-N^1-(4′-Bis(POM)phosphinyl-2′-butenyl)-cytosine] | pronounced anti-HCV activity | without significant cytotoxicity | – |
| – | CC(C)(C)C(=O)OCOP(=O)(C/C=C/Cn1cc(CO)nn1)OCOC(=O)C(C)(C)C [Compound 31, (E)-1-(4′-Bis(POM)-phosphinylbut-2′-enyl)-4-(hydroxymethyl)-1,2,3-triazole] | – | – | no observed cytotoxicity |
| – | CC(C)(C)C(=O)OCOP(=O)(C/C=C/Cn1cc(C(=O)O)nn1)OCOC(=O)C(C)(C)C [Compound 24, (E)-1-(4′-Bis(POM)-phosphinylbut-2′-enyl)-4-(carboxylic acid)-1,2,3-triazole] | pronounced anti-HCV activity | without significant cytotoxicity | – |
| – | CC(C)(C)C(=O)OCOP(=O)(C/C=C/Cn1ccnc(C(N)=O)c1=O)OCOC(=O)C(C)(C)C [Compound 14, (E)-N^1-(4′-Bis(POM)-phosphinylbut-2′-enyl)-3-oxo-pyrazine-2-carboxamide] | pronounced anti-HCV activity | without significant cytotoxicity | – |
